Test results reported in ChEMBL document CHEMBL1629663, “Postantibiotic effects of telavancin against 16 gram-positive organisms” (Antimicrob Agents Chemother, 2009).
Values after ≈ are worked out from the molar mass of the structure shown.

What was measured:
Format in all cases: functional
Staphylococcus aureus [1] = assay: Antimicrobial activity against vancomycin-susceptible-, methicillin-resistant Staphylococcus aureus ATCC 33591 assessed as time required to induce post antibiotic sub-MIC effect at 0.4 times MIC […] by plate counting method
Method in brief: (§1)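 After 1 h preexposure to 10× MIC at 35°C and 1:1,000 dilution, cultures were split, and drug was re-added to final 0.2, 0.3 or 0.4× MIC, with a drug-free tube. Viable counts were taken every 2 h until McFarland 1 turbidity. Duration was derived from log10 CFU/ml versus time curves. Two experiments were run, each with a new inoculum.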

Staphylococcus aureus [2] = assay: Antimicrobial activity against heterogenous vancomycin-intermediate-, methicillin-resistant Staphylococcus aureus 618 assessed as time required to induce sub-MIC effect at 0.2 times MIC exposed for 2 hrs by plate counting method
Method in brief: (§2)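 SME, viable plate count method: no prior drug exposure. About 5 × 10^6 CFU/ml in Mueller-Hinton broth at 35°C received 0.2, 0.3 or 0.4× MIC, alongside a drug-free tube. Counts were taken at the start, then every 2 h until McFarland no. 1 turbidity, as log10 CFU/ml against time. Two separate experiments, each with a new inoculum.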

Enterococcus faecalis [3] = assay: Antimicrobial activity against Enterococcus faecalis ATCC 29212 assessed as time required to induce sub-MIC effect at 0.4 times MIC exposed for 2 hrs by plate counting method
Method in brief: (§3)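 Unexposed Mueller-Hinton broth cultures (about 5 × 10^6 CFU/ml, 35°C) were handled as in the PA-SME set but without the 10× MIC pre-exposure. They were diluted 1:1,000, then given telavancin at final 0.2, 0.3 or 0.4× MIC, with a drug-free control. Viable counts were taken every 2 h until McFarland no. 1 turbidity. Effect duration comes from log10 CFU/ml-time plots; two separate experiments with new inocula.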

Staphylococcus aureus [4] = assay: Antimicrobial activity against vancomycin-intermediate-, methicillin-resistant Staphylococcus aureus 1287 assessed as post-antibiotic effect at 10 times MIC pre-exposed to Telavancin for 1 hr by plate counting method
Method in brief: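 Viable plate count method in Mueller-Hinton broth. Direct colony suspension inoculum of about 5 × 10^6 CFU/ml was exposed to 10× MIC for 1 h at 35°C in a shaking water bath, then diluted 1:1,000 to remove drug. Counts were taken before exposure, at 0 h, then every 2 h until McFarland no. 1 turbidity. PAE = T − C, the time to a 1 log10 rise versus an unexposed growth control.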

Staphylococcus aureus [5] = assay: Antimicrobial activity against vancomycin-resistant-, methicillin-resistant Staphylococcus aureus 510 assessed as time required to induce post antibiotic sub-MIC effect at 0.3 times MIC […] by plate counting method; method in brief: as §1
Enterococcus faecalis [6] = assay: Antimicrobial activity against Enterococcus faecalis ATCC 29212 assessed as time required to induce post antibiotic sub-MIC effect at 0.2 times MIC […] by plate counting method
Method in brief: (§4)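 Mueller-Hinton broth cultures of about 5 × 10^6 CFU/ml were pre-exposed to telavancin at 10× MIC for 1 h at 35°C, then diluted 1:1,000. Telavancin was re-added to final 0.2, 0.3 or 0.4× MIC, alongside a drug-free tube. Viable counts were taken before exposure, after dilution, then every 2 h until McFarland no. 1 turbidity. Duration comes from log10 CFU/ml-versus-time plots; two separate experiments with fresh inocula.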

Staphylococcus aureus [7] = assay: Antimicrobial activity against vancomycin-intermediate-, methicillin-resistant Staphylococcus aureus 555 assessed as time required to induce sub-MIC effect at 0.3 times MIC […] by plate counting method; method in brief: as §2
Streptococcus pyogenes = assay: Antimicrobial activity against Streptococcus pyogenes HMC 414 assessed as post-antibiotic effect at 10 times MIC pre-exposed to Telavancin for 1 hr by plate counting method
Method in brief: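 Organisms were suspended in Mueller-Hinton broth from overnight blood agar colonies at about 5 × 10^6 CFU/ml. Cultures were exposed to telavancin at 10× MIC for 1 h at 35°C in a shaking water bath, then diluted 1:1,000 to remove the drug, with an untreated growth control. Viable counts were taken before exposure, at 0 h, then every 2 h until McFarland no. 1 turbidity. PAE = T − C, the time to a 1 log10 rise. Two experiments.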

Enterococcus faecium = assay: Antimicrobial activity against Enterococcus faecium HMC 588 assessed as time required to induce post antibiotic sub-MIC effect at 0.2 times MIC pre-exposed to Telavancin […] by plate counting method; method in brief: as §4
Enterococcus faecalis [8] = assay: Antimicrobial activity against Enterococcus faecalis ATCC 29212 by microdilution method
Staphylococcus aureus [9] = assay: Antimicrobial activity against vancomycin-intermediate-, methicillin-resistant Staphylococcus aureus 770 assessed as time required to induce post antibiotic sub-MIC effect at 0.3 times MIC […] by plate counting method
Method in brief: (§5)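 PAE was first induced with 10× MIC for 1 h at 35°C (inoculum about 5 × 10^6 CFU/ml, Mueller-Hinton broth) and ended by 1:1,000 dilution. Cultures were then split and given 0.2, 0.3 or 0.4× MIC, with one tube left without drug. Viable counts were taken before exposure, after dilution, then every 2 h until McFarland no. 1 turbidity. Two separate experiments, each with a new inoculum.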

Enterococcus faecalis [10] = assay: Antimicrobial activity against Enterococcus faecalis ATCC 29212 assessed as time required to induce sub-MIC effect at 0.3 times MIC exposed for 2 hrs by plate counting method; method in brief: as §3
Staphylococcus aureus [11] = assay: Antimicrobial activity against heterogenous vancomycin-intermediate-, methicillin-resistant Staphylococcus aureus 873 by microdilution method
Staphylococcus aureus [12] = assay: Antimicrobial activity against vancomycin-susceptible-, methicillin-resistant Staphylococcus aureus ATCC 33591 assessed as time required to induce sub-MIC effect at 0.4 times MIC exposed for 2 hrs by plate counting method
Method in brief: (§6)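 Sub-MIC effect: cultures not preexposed to drug were diluted and handled as in the PA-SME procedure in Mueller-Hinton broth with final 0.2, 0.3 or 0.4× MIC, plus a drug-free control. Viable plate counts were taken every 2 h until McFarland 1 turbidity. Duration was derived from growth curves. Two experiments were run, each with a new inoculum.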

Staphylococcus aureus [13] = assay: Antimicrobial activity against vancomycin-susceptible-, methicillin-resistant Staphylococcus aureus 1306 assessed as time required to induce post antibiotic sub-MIC effect at 0.3 times MIC […] by plate counting method; method in brief: as §1
Staphylococcus aureus [14] = assay: Antimicrobial activity against vancomycin-intermediate-, methicillin-resistant Staphylococcus aureus 770 assessed as time required to induce post antibiotic sub-MIC effect at 0.4 times MIC […] by plate counting method; method in brief: as §5
Staphylococcus aureus [15] = assay: Antimicrobial activity against vancomycin-susceptible-, methicillin-resistant Staphylococcus aureus ATCC 33591 by microdilution method
Staphylococcus aureus [16] = assay: Antimicrobial activity against vancomycin-resistant-, methicillin-resistant Staphylococcus aureus 510 assessed as time required to induce sub-MIC effect at 0.2 times MIC exposed for 2 hrs by plate counting method; method in brief: as §6
Staphylococcus aureus [17] = assay: Antimicrobial activity against vancomycin-intermediate-, methicillin-resistant Staphylococcus aureus 770 assessed as time required to induce sub-MIC effect at 0.3 times MIC exposed for 2 hrs by plate counting method; method in brief: as §2
Staphylococcus aureus [18] = assay: Antimicrobial activity against vancomycin-intermediate-, methicillin-resistant Staphylococcus aureus 555 assessed as time required to induce sub-MIC effect at 0.2 times MIC […] by plate counting method; method in brief: as §2
Staphylococcus aureus [19] = assay: Antimicrobial activity against vancomycin-susceptible-, methicillin-resistant Staphylococcus aureus 1130 assessed as time required to induce post antibiotic sub-MIC effect at 0.4 times MIC […] by plate counting method; method in brief: as §1

CCCCCCCCCCNCCN[C@@]1(C)C[C@H](O[C@H]2[C@H](Oc3c4cc5cc3Oc3ccc(cc3Cl)[C@@H](O)[C@@H](NC(=O)[C@@H](CC(C)C)NC)C(=O)N[C@@H](CC(N)=O)C(=O)N[C@H]5C(=O)N[C@H]3C(=O)N[C@H](C(=O)N[C@H](C(=O)O)c5cc(O)c(CNCP(=O)(O)O)c(O)c5-c5cc3ccc5O)[C@H](O)c3ccc(c(Cl)c3)O4)O[C@H](CO)[C@@H](O)[C@@H]2O)O[C@@H](C)[C@H]1O [TELAVANCIN] showed a PAE (Staphylococcus aureus [1]) of over 10 h, a PAE (Staphylococcus aureus [2]) of 0.3 h and a PAE (Enterococcus faecalis [3]) of 3.6 h. It also gave a PAE (Staphylococcus aureus [4]) of 1.2 h, a PAE (Staphylococcus aureus [5]) of 6 h and a PAE (Enterococcus faecalis [6]) of 5.3 h. For the same molecule, the PAE (Staphylococcus aureus [7]) was 1.7 h, the PAE (Streptococcus pyogenes) was 6.1 h and the PAE (Enterococcus faecium) was 1.9 h. For the same molecule, the MIC (Enterococcus faecalis [8]) was 0.25 µg/mL (≈ 0.142 µM), the PAE (Staphylococcus aureus [9]) was 6.3 h and the PAE (Enterococcus faecalis [10]) was 2 h. It also gave an MIC (Staphylococcus aureus [11]) of 0.12 µg/mL (≈ 0.0684 µM), a PAE (Staphylococcus aureus [12]) of 2.3 h and a PAE (Staphylococcus aureus [13]) of 5.4 h. It also gave a PAE (Staphylococcus aureus [14]) of 9.6 h, an MIC (Staphylococcus aureus [15]) of 0.25 µg/mL (≈ 0.142 µM) and a PAE (Staphylococcus aureus [16]) of 1.9 h. It also gave a PAE (Staphylococcus aureus [17]) of 0.8 h, a PAE (Staphylococcus aureus [18]) of 0.3 h and a PAE (Staphylococcus aureus [19]) of over 10 h.
